Sampled rows, rich in hits. Any-hit rate of the full collection: about 6.6%.
Ecoli tolC: blocks growth of E. coli BW25113 tolC mutant; growth inhibition, % at 10 µM (by protocol); OD615; actives 2.2% (n = 65,000);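 active means growth inhibition at or above a cutoff equal to the mean over every tested compound plus 3 SD, cut at about 60% in these data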;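 further: growth measured after 20 h incubation at 37 °C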
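Test system: tolC-deleted E. coli BW25113 | Medium: LB with kanamycin 50 µg/mL | Compound dosing: Single concentration, 10 µM final per compound | Schedule: 37 °C, 20 h exposure | Measured by: OD at 615 nm | Evaluation: Percent growth inhibition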
HER2 expr 66K: Her2 kinase expression inhibition. HER2 level % of control, % at 10 µM. P04626. SKBR-3 HER2 protein level, AlphaScreen, 18-24 h; active compounds read low. AID 645. actives 0.69% (n = 65,000);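 active means HER2 level under 5% of the carrier-only control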;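 further: 100% = DMSO carrier and 0% = 500 nM PU-H71 HSP90 inhibitor; lower value means stronger loss of Her2 protein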
Target sequence (P04626 whole entry, looked up): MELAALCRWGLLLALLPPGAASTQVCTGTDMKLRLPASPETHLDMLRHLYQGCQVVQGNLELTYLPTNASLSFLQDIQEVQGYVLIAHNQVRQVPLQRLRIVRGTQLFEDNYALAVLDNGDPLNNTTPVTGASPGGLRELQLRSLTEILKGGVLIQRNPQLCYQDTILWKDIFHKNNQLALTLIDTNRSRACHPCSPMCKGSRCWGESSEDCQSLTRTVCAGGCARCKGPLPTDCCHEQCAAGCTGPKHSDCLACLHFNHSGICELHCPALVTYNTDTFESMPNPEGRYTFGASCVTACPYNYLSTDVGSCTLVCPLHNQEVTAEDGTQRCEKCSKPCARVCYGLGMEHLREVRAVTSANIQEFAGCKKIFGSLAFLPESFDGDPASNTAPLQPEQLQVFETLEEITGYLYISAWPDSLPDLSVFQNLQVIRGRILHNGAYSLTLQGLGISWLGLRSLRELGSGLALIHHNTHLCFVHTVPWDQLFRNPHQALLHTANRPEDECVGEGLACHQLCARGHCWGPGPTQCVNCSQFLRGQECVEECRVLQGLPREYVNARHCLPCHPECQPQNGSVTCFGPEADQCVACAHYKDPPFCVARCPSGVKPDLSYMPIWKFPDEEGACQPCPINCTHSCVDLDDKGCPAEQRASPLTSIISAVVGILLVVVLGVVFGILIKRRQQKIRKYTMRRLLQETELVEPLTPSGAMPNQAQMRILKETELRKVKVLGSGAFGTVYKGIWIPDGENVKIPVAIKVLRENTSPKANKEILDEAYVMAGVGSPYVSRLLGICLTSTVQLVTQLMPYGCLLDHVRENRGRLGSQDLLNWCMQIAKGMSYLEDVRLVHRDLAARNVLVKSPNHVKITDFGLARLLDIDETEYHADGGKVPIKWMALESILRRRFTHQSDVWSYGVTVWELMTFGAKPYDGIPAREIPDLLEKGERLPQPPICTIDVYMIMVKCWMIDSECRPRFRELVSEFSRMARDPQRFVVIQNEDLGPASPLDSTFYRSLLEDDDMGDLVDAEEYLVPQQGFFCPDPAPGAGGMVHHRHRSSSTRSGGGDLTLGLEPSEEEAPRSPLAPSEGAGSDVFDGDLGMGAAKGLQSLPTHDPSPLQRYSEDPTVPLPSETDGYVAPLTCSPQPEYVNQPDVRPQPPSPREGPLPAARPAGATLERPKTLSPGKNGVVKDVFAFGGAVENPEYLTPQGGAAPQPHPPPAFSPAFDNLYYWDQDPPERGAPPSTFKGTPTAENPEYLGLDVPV
PostGolgi yeast: growth inhibition of a yeast mutant, post-Golgi transport screen. post-Golgi transport phenotypic cell assay. inhibition, % at 10 µM. actives 0.9% (n = 98,000). AID 739;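 further: yeast cells grown in 1536-well plates; yeast grown about 18 h at 30C before absorbance read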
PostGolgi ctrl: yeast control strain growth, post-Golgi counter-screen | actives 5% (n = 98,000) | AID 738 | inhibition, % at 10 µM | efflux-deficient yeast background strain, growth absorbance A615, 16 h
E coli WT exp: blocks growth of wild type E. coli BW25113; OD600 absorbance; actives 0.15% (n = 98,000); AID 710; growth inhibition, % at 100 µM;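 active means growth inhibition above about 50% at one test dose, limit read from the data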;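 further: growth measured after 20 h incubation at 37 °C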
Active calls of the source: *; nt = not tested or not shown. Unless noted, no stated cut-off is given here; in the data, active means inhibition above about 30%; inactive means the rest.

SMILES	Ecoli tolC	HER2 expr 66K	PostGolgi yeast	PostGolgi ctrl	E coli WT exp
CC(C)(Oc1ccc(Cl)cc1)C(=O)N/N=C/c1cn[nH]c1-c1ccccc1	nt	nt	-4	14	4
COCCn1nnnc1C(c1ccc(Cl)cc1)N1CCSCC1 (configuration not stated)	-17	97	-1	2	-10
COc1ccc(-c2cc(C(=O)N3CCc4ccccc4C3)no2)cc1OC	75*	82	-3	20	-24
Cc1ccc(C2C(C#N)=C(N)Oc3cc4c(cc32)OCO4)cc1 (configuration not stated)	19	85	-5	14	-4
CN(C)c1ccc(C2C=C(c3ccc(Cl)cc3OC(F)F)Nc3ncnn32)cc1 (configuration not stated)	96*	29	3	31*	-10
COCCN1C(=O)C(=O)/C(=C(/O)c2cccc(S(=O)(=O)N(C)C)c2)C12C(=O)N(C)c1ccccc12 (configuration not stated)	0	105	-2	0	4
CN1CC(c2ccccc2Cl)C2(COc3ccccc3C2=O)C12C(=O)Nc1ccccc12 (configuration not stated)	nt	nt	2	46*	-8
Cn1c(Sc2ccc(Cl)cc2)c(C=O)c2ccccc21	nt	nt	8	37*	-3
CCCCOc1ccc(S(=O)(=O)N2CCCCCC2)cc1	62*	84	8	18	9
Cn1c(-c2c(N)n(C3CCCC3)c3nc4ccccc4nc23)nc2ccccc21	41	91	24	100*	-8
CCCc1[nH]c(=O)c(C#N)c2c1CCCC2	nt	nt	4	0	3
Cc1sc(NC(=O)c2cccs2)c(C(N)=O)c1C	7	49	7	37*	-6
COc1ccc(C2CC(c3ccccc3)n3nc(NC(=O)c4cccs4)nc3N2)cc1 (configuration not stated)	65*	86	-1	-1	-2
CC(C)=C1C2CCC1C1C(=O)N(NC(=O)COc3ccc(C(C)(C)C)cc3)C(=O)C21 (configuration not stated)	nt	nt	-8	25	-8
Cc1ccsc1C(=O)OCC(=O)NCc1ccc2c(c1)OCO2	1	121	-3	-4	-10
COc1ccc(Cl)cc1NC(=O)c1cnc2sccn2c1=O	-10	102	-2	6	-6
CCN1CCN(Cc2nc3c(c(=O)[nH]c(=O)n3C)n2Cc2ccccc2Cl)CC1	-4	87	nt	nt	nt
CCC(C)(C)n1nnnc1C(c1cc2cc(C)cc(C)c2[nH]c1=O)N1CCN(Cc2ccc3c(c2)OCO3)CC1 (configuration not stated)	nt	nt	18	37*	-7
COc1ccc(-c2c(S(=O)(=O)c3ccccc3)cnn2-c2ccccc2)cc1	nt	nt	-5	23	-15
O=C(CSc1ccccc1)Nc1ccncc1	-2	76	-1	2	15
CC1(C)OC(=O)C(=CNn2cnc3ccccc3c2=O)C(=O)O1	-23	94	5	3	-2
Cc1nc(CN2CCN(C(=O)c3ccc(C(C)(C)C)cc3)CC2)cs1	nt	nt	4	1	9
CC1(C)CC(=O)CC(C)(C)N1OC(=O)c1ccncc1	-7	93	-2	3	-4
c1ccc(-c2nnc(N3CCN(c4ccccn4)CC3)c3ccccc23)cc1	28	91	8	69*	0
COc1cc(CN2CCN(c3ccc(C)cc3)CC2)cc([N+](=O)[O-])c1O	nt	nt	92*	9	-4
SMILES	Ecoli tolC	HER2 expr 66K	PostGolgi yeast	PostGolgi ctrl	E coli WT exp
O=[N+]([O-])c1ccc(-c2nc(-c3cccs3)c(-c3cccs3)[nH]2)cc1	nt	nt	17	60*	-7
CCn1c(CNc2ccccc2Cl)nnc1SCC(=O)OC1CCCCC1	73*	73	0	17	-2
Oc1ccccc1-c1cc(-c2ccccc2Cl)[nH]n1	100*	66	-3	75*	4
CS(=O)(=O)N1CCN(c2nnc(-c3ccccc3)c3ccccc23)CC1	13	98	0	10	1
Cc1cc(C)nc(-n2nc(C)cc2NC(=O)CN2CCC(C)CC2)n1	12	32	0	9	0
CC(C)(C)C(=O)NC1CCN(S(=O)(=O)c2ccc(C(F)(F)F)cc2)CC1	nt	nt	5	20	1
CCCCOc1ccc(OCCCN2CCOCC2)cc1	11	104	nt	nt	nt
CCOc1ccc(CCNC(=O)C2CCCN(c3nnc(-n4cccc4)s3)C2)cc1OCC (configuration not stated)	4	94	-14	7	-15
O=C(Nc1ccc(Cl)cc1)c1ccc(-n2cccn2)c([N+](=O)[O-])c1	nt	nt	12	38*	-8
CCOc1ccc(S(=O)(=O)Nc2ccccc2SC)cc1	nt	nt	-4	14	7
CC(C)c1ccc(-c2noc(C3CCCN(C(=O)c4ccc(F)cc4F)C3)n2)cc1 (configuration not stated)	68*	66	-5	14	-22
CCN(CC)c1ccc(-c2nn3c(-c4n[nH]c5c4CCC5)nnc3s2)cc1	74*	-29*	-3	43*	-2
COc1cccc(NC(=O)c2ccccc2-c2nc(-c3ccc(F)cc3)no2)c1	24	102	25	56*	-9
COc1cc2c3c(c1)C1(C(=O)N3C(C)(C)C=C2C)C(C#N)=C(N)Oc2cc(O)ccc21 (configuration not stated)	65*	130	3	5	7
O=C(O)c1cccc(CN2C(=O)CSC2=O)c1	-15	96	-2	36*	-3
Cc1cccc(N2CCN(C(=O)c3cn(C)c(=O)c4c3c3ccccc3n4C)CC2)c1C	83*	47	3	60*	-1
O=c1cnn(-c2ccccc2)c(-c2ccccc2)c1	5	93	13	14	2
Nc1cc(-c2ccc(Cl)cc2)nn1S(=O)(=O)c1cccc2nsnc12	nt	nt	58*	66*	-1
O=c1nc2ccccc2c2n1CC(CN1CCN(c3ccccc3F)CC1)N2 (configuration not stated)	nt	nt	-1	1	2
CCC1(C)OC(=O)N2CCc3c(C)[nH]c4c(C)ccc(c34)C21C (configuration not stated)	44	91	-1	32*	8
N#Cc1cccc(NC(=O)Nc2cccs2)c1	16	70	-4	7	73*
COc1cc(SC)ccc1C(=O)Nc1ccon1	-3	90	-5	31*	-3
COc1ccc2nc(SCC(=O)Nc3cc(C)on3)[nH]c2c1	nt	nt	37*	21	5
O=C(c1ccco1)N1CCN(S(=O)(=O)c2ccc(Oc3ccccc3)cc2)CC1	33	134	-48	9	-8
Cc1ccc(S(=O)(=O)N2CCN(C(=O)c3ccccc3)C2C(C)C)cc1 (configuration not stated)	7	101	1	31*	-9
COCCn1nnnc1C(C(C)C)N(Cc1cccnc1)Cc1ccccc1Cl (configuration not stated)	14	101	1	38*	-4
CCCCn1c(SCC(=O)NCc2cccs2)nc2c1c(=O)n(C)c(=O)n2C	-6	95	-2	3	7
O=C(Nc1ccc(Cc2ccncc2)cc1)c1ccc(Cl)c([N+](=O)[O-])c1	nt	nt	67*	78*	3
COc1cccc(NC(=O)c2ccccc2-c2nc(-c3ccc(Cl)cc3)no2)c1	36	92	-7	35*	-5

Assay outcomes from PubChem BioAssay.
